In all, about 370,000 compounds went through this assay and about 2,000 (0.54%) were called active.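 Rule for the calls: active = inhibition exceeding the mean over every tested compound plus 3 SD (cut at about 30% in these data); inactive = the rest.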 The list comes from a sample in which actives are over-represented; it also holds similar structures and randomly drawn compounds.
The compounds below were run against (Lyso)-N-acylphosphatidylethanolamine lipase (Mus musculus) (UniProt Q8VD66) (assay: ABHD4 inhibitors, primary screen, biochemical, fluorescence polarization, mouse (AID 720543;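 note: 0% = plate median of compound wells and 100% = S159A mutant with DMSO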)). Conditions: purified mABHD4, FP-Rh probe fluorescence polarization; at 8.92 µM; stronger effect = higher value.
Sequence of (Lyso)-N-acylphosphatidylethanolamine lipase (Mus musculus) (Q8VD66 whole entry, looked up): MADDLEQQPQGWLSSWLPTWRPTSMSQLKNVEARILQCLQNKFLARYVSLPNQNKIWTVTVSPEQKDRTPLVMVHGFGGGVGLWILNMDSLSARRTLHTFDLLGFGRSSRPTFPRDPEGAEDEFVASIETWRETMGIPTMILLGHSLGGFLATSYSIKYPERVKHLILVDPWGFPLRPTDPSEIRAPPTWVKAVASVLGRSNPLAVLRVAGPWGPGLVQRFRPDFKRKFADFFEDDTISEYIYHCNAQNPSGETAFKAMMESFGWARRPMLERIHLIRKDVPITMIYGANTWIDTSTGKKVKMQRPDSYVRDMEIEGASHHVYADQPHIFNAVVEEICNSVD
Procedure, shortened: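 Material: mouse ABHD4 enzyme, wild type; Benchmarks: S159A mutant high control, sample median low control; Buffer or medium: HEPES pH 7.0, NaCl, Pluronic buffer; Signal: fluorescence polarization; Read-out: percent inhibition of probe binding, normalized to plate controls; Timing: pre-incubation 45 min, probe exposure 60 min, at 25 °C; Dosing: 8.92 µM, single dose.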

| Structure (SMILES) | inhibition |
| --- | --- |
| C/C=C/CC1(CC)C(=O)NC(=S)NC1=O | 5.1% (inactive) |
| CO[C@H]([C@H](C)/C=C/N(C)C=O)[C@@H](C)C(=O)CC[C@H](C)[C@H](O)[C@H](C)[C@H]1OC(=O)/C=C/C(C)=C/[C@H](O)[C@H](OC)C[C@@H]2C=CC[C@@H](C[C@H](OC)[C@@]3(CO3)[C@@H](OC)C[C@@H](OC)[C@@H]1C)O2 | -6.78% (inactive) |
| CCOc1ccc(-c2cc(C)[n+](CCN(CC)CC)c(-c3ccc(OCC)cc3)c2)cc1 | 5.92% (inactive) |
| CC12CN3CC(C)(CN(C1)C3c1cccs1)C2 (stereo not given) | 2.23% (inactive) |
| COc1ccc(NC(=O)N2CCC3(CC2)OCCO3)c(OC)c1 | 2.18% (inactive) |
| CCOc1cccc(=NC2CCCCC2)c2c(C)[nH]c(C)c12 | 34.4% (active) |
| c1ccc(C2NCc3ccccc3-n3cccc32)cc1 (stereo not given) | 6.15% (inactive) |
| O=c1c2ccccc2[nH]c(=S)n1-c1cccc(Cl)c1 | 6.67% (inactive) |
| Clc1ccc([C@@H]2CC3CCC2N3)cn1 (stereo not given in full) | 7.57% (inactive) |
| COc1cc(-n2c(=S)[nH]c3ccc(C)cc3c2=O)c(Cl)cc1Cl | 36.9% (active) |

From PubChem BioAssay AID720543 (The Scripps Research Institute Molecular Screening Center, 2013)
